The values below come from ChEMBL document CHEMBL1132974 (J Med Chem, 2000).

Assay [1] addresses Histamine H1 receptor (Cavia porcellus) (UniProt P31389). Briefly: Negative logarithm of receptor dissociation constant Kp was reported in guinea pig ileum whole segment. The class given is functional, tissue-based. An outline of the steps:
(§1)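 Guinea-pig ileum (0.1 µM atropine, 37 °C Tyrode's). […] Where several partial-agonist concentrations were used, the overall value comes from a Kaumann-Marano plot with slope constrained to unity.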

Assay [2] has as its target T1, Histamine H1 receptor (Cavia porcellus, UniProt P31389). Briefly: Effective concentration for agonist activity in guinea pig ileum whole segment. The class given is functional, tissue-based.
For assay [3], the target named is T1, Histamine H1 receptor. Nature of the assay: Antagonism of guinea pig ileum contraction at 100 nM mepyramine. The class given is functional, tissue-based. The settings on record: read-out: pA2 (converted). The essentials: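 Guinea-pig whole ileal segments (2.0–2.5 cm), isotonic, preload 0.5 g, Tyrode's at 37 °C, 95% O2/5% CO2, with 0.1 µM atropine throughout. […] Apparent pA2 = −log c + log(r−1); full pA2 from Schild plot, slope fixed at 1.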

Assay [4] deals with T2, Histamine H1 receptor (Rattus norvegicus, UniProt P31390). Nature of the assay: Effective concentration for agonism activity in relaxed rat aortic rings with intact endothelium, submaximally precontracted with 15.8 nM U-46,619. The class given is functional, tissue-based, Aorta.
T2 sequence (P31390 whole entry): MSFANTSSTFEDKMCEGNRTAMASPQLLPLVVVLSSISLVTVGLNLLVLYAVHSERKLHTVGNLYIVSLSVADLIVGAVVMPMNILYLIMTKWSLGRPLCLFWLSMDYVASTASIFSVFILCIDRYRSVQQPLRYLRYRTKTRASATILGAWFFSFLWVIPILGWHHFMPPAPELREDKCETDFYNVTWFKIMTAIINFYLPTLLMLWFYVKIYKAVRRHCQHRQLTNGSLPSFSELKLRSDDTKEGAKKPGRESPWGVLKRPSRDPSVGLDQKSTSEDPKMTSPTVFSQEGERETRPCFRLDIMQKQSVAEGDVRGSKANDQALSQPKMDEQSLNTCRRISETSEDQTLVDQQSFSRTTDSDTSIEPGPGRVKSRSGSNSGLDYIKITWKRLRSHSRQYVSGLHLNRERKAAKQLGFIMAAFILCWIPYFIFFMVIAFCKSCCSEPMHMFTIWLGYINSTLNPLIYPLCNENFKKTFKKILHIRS
The target in assay [5] is Histamine H1 receptor (Rattus norvegicus) (UniProt P31390). Nature of the assay: The compound was evaluated for intrinsic activity in relaxed rat aortic rings with intact endothelium, submaximally precontracted with 15.8 nM U-46,619. The class given is functional, tissue-based. More on the design: unit not given here. The note with it: Aorta.
Target sequence in this assay (P31390 whole entry): as above
Assay [6] has as its target T1, Histamine H1 receptor. Briefly: (§2) Effective concentration for agonism activity in endothelium-denuded guinea pig aortic segment. Format: functional, tissue-based, Aorta. An outline of the steps: (§3)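 Guinea-pig thoracic aortic rings (2–4 mm), endothelium rubbed off, isometric (10 mN), modified Krebs-Henseleit (1.80 mM Ca2+), 37 °C. Cimetidine, corticosterone and cocaine (30 µM each), prazosin and yohimbine (0.3 µM each) and propranolol (0.1 µM) were present. […] The pEC50 shift was corrected using untreated control preparations.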

The target in assay [7] is Muscarinic acetylcholine receptor M3 (Cavia porcellus, UniProt Q8VH26). Nature of the assay: Compound was evaluated for its antagonist affinity towards Muscarinic acetylcholine receptor M3 of guinea pig. The settings on record: read-out: pA2 (converted). The class given is functional. An outline of the steps: (§4)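 Functional antagonism assays in guinea-pig tissues, each run with 1 µM mepyramine present: M3 (whole ileum), β1 (right atrium), 5-HT1B (iliac artery), 5-HT3 (quiescent ileal longitudinal muscle with myenteric plexus). Results are given as apparent pA2, or pD'2 when only curve depression occurred.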
Chain of Muscarinic acetylcholine receptor M3 (Q8VH26 whole entry): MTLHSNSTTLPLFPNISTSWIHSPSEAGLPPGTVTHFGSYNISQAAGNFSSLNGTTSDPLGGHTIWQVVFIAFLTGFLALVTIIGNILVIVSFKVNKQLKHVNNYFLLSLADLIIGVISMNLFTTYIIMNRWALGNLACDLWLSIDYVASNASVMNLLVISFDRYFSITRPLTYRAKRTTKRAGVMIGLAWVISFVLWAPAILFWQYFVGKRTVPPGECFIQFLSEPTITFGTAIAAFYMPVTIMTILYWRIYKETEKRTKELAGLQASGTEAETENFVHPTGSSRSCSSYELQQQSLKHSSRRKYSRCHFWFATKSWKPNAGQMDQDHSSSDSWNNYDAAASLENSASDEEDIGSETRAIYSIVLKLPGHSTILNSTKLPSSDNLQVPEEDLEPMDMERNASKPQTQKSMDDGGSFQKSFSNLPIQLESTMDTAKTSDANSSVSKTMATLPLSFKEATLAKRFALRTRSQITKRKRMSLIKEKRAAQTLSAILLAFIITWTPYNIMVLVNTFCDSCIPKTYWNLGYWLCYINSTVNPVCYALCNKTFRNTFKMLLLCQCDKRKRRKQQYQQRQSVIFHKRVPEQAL

A further assay has as its target Histamine H2 receptor (Cavia porcellus, UniProt P47747). Nature of the assay: Compound was evaluated for its antagonist affinity towards Histamine H2 receptor of guinea pig. Format: functional. The note with it: read-out: pA2 (converted).
The target in the next assay is Histamine H3 receptor (Cavia porcellus, UniProt Q9JI35). Nature of the assay: Compound was evaluated for its antagonist affinity towards Histamine H3 receptor of guinea pig. The class given is functional. The settings on record: read-out: pA2 (converted). An outline of the steps: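 Electrically stimulated guinea-pig ileal longitudinal muscle with myenteric plexus, isometric (7.5 mN). Cumulative (R)-α-methylhistamine curves were run with and without test compound (20 min), with 1 µM mepyramine present. Values were apparent pA2, or pD'2 where curves were depressed.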
Chain of Histamine H3 receptor (Q9JI35 whole entry): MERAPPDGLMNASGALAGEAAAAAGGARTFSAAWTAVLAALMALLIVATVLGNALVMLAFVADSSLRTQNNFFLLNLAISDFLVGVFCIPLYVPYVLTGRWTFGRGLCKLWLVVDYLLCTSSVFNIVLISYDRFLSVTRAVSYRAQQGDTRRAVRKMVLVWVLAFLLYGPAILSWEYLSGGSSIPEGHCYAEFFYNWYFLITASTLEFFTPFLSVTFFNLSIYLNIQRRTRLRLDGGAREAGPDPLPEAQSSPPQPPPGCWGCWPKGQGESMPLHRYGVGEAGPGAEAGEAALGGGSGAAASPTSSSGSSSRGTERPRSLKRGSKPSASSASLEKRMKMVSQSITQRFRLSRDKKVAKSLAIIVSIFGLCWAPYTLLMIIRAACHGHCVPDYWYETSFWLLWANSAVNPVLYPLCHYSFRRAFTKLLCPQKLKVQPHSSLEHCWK

In assay [8] the target is Histamine H1 receptor (Rattus norvegicus) (UniProt P31390). Nature of the assay: Compound was evaluated for mepyramine antagonism effects in rat aorta (relaxation) at a mepyramine concentration of 100 nM. The note with it: read-out: pA2 (converted).
Target sequence in this assay (P31390 whole entry, looked up): as the sequence (P31390 whole entry) above
The target of assay [9] is Histamine H1 receptor (Cavia porcellus) (UniProt P31389). Nature of the assay: Intrinsic activity was reported in guinea pig ileum whole segment. The class given is functional, tissue-based.
Chain of Histamine H1 receptor (Cavia porcellus) (P31389 whole entry): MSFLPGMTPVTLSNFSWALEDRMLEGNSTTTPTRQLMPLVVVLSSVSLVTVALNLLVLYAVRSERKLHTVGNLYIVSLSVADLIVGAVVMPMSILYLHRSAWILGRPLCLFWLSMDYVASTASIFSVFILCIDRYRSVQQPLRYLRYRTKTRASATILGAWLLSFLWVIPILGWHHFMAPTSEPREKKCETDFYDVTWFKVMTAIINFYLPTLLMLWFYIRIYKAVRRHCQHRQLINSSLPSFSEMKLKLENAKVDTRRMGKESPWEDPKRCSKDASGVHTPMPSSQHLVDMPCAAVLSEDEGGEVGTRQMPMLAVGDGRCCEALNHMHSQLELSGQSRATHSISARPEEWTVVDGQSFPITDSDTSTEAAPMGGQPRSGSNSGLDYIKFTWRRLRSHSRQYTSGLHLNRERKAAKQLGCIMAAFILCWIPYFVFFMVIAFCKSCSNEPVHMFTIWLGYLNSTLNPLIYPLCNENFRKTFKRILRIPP
In assay [10] the target is T3, Alpha-1D adrenergic receptor (Rattus norvegicus, UniProt P23944).
T3 sequence (P23944 whole entry): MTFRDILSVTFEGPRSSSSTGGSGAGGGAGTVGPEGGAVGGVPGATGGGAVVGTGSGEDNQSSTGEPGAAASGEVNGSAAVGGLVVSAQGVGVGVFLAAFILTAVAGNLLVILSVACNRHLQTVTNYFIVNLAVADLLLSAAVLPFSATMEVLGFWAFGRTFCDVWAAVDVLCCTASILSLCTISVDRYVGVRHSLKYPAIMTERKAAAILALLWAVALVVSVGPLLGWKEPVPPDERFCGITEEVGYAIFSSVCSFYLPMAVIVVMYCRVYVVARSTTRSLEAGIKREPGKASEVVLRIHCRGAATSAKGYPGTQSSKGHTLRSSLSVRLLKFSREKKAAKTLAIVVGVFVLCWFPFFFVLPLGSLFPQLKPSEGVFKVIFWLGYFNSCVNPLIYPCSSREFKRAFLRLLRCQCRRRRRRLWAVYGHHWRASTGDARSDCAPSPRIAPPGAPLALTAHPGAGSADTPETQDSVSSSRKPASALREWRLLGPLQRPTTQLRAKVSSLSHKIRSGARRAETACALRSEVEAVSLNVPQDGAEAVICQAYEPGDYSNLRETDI
Nature of the assay: Compound was evaluated for its antagonist affinity towards Alpha-1D adrenergic receptor of rat. Format: functional. The settings on record: read-out: pA2 (converted). An outline of the steps:
(§5)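 Functional antagonism in rat tissues: α1D (thoracic aorta), 5-HT2A (tail artery), 5-HT4 (oesophageal tunica muscularis mucosae). Results are given as apparent pA2 from single-concentration rightward shifts, or pD'2 when only curve depression occurred.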

Assay [11] concerns the target 5-hydroxytryptamine receptor 1B (Cavia porcellus). Briefly: Compound was evaluated for its antagonist affinity towards 5-hydroxytryptamine 1B receptor of guinea pig. The settings on record: read-out: pA2 (converted).
In assay [12] the target is Beta-1 adrenergic receptor (Cavia porcellus, UniProt B0FL73). Briefly: Compound was evaluated for its antagonist affinity towards Beta-1 adrenergic receptor of guinea pig. Format: functional. The note with it: read-out: pA2 (converted). The essentials:
as §4

Assay [13] deals with T1, Histamine H1 receptor. Nature of the assay: (§6) Effective concentration for agonism activity in Endothelium-Denuded guinea pig aortic segment. The class given is functional, tissue-based, Aorta. An outline of the steps: as §3
In assay [14] the target is Serotonin 3 (5-HT3) receptor. Briefly: Compound was evaluated for its antagonist affinity towards 5-hydroxytryptamine 3 receptor of guinea pig. The class given is functional, Cavia porcellus. The essentials:
as §4

The target in assay [15] is 5-hydroxytryptamine receptor 4 (Rattus norvegicus, UniProt Q62758). Briefly: Compound was evaluated for its antagonist affinity towards 5-hydroxytryptamine 4 receptor of rat. Format: functional. The settings on record: read-out: pA2 (converted). The essentials: as §5
Chain of 5-hydroxytryptamine receptor 4 (Q62758 whole entry): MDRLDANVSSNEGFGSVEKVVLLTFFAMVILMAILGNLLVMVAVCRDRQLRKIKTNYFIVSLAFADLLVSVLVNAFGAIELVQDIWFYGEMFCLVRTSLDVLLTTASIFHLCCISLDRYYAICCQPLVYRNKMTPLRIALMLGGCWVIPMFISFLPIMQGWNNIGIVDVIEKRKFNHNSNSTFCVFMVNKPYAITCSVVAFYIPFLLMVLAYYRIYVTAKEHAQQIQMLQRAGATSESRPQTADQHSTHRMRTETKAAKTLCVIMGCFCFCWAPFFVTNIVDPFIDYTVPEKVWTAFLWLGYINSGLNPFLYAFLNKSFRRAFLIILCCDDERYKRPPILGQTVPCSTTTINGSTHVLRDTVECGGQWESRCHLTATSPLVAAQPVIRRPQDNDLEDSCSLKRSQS
Assay [16] has as its target 5-hydroxytryptamine receptor 2A (Rattus norvegicus, UniProt P14842). Briefly: Compound was evaluated for its antagonist affinity towards 5-hydroxytryptamine 2A receptor of rat. The settings on record: read-out: pA2 (converted). Format: functional. An outline of the steps:
as §5

Assay [17] has as its target T1, Histamine H1 receptor. Nature of the assay: Compound was evaluated for mepyramine antagonism effects in guinea pig aorta (contraction) at a mepyramine concentration of 100 nM. The class given is functional, tissue-based. The settings on record: read-out: pA2 (converted). The essentials: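 Guinea-pig aortic rings with endothelium damaged, isometric (10 mN), 37 °C Krebs-Henseleit. Agonist curves were run with mepyramine (100 nM, about 60 min) after threshold PGF2α precontraction. Apparent pA2 = −log c + log(r−1).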

Assay [18] is filed under the species Cavia porcellus. The assay is described as §2. The settings on record: Aorta, read-out: Log EC50 (converted).
The species entered for a further assay is Rattus norvegicus. Nature of the assay: tissue or blood. The settings on record: Aorta, read-out: Log EC50 (converted).
Assay [19] is filed under the species Cavia porcellus. Briefly: Effective concentration for agonism activity in guinea pig ileal whole segment. The settings on record: read-out: Log EC50 (converted).
The species entered for assay [20] is Cavia porcellus. The description is as §6. The note with it: Aorta, read-out: Log EC50 (converted).
Assay [21] has as its target Histamine H1 receptor (Rattus norvegicus) (UniProt P31390). Nature of the assay: maximum relaxation evoked by carbachol in relaxed rat aortic rings with intact endothelium, submaximally precontracted with 15.8 nM U-46,619. The note with it: Aorta. Format: functional, tissue-based.
Target sequence in this assay (P31390 whole entry): as the sequence (P31390 whole entry) above
The target is the same in assay [22]. Briefly: Intrinsic activity of the histamine as reported in relaxed rat aortic rings with intact endothelium, submaximally precontracted with 15.8 nM U-46,619. Format: functional, tissue-based. The note with it: Aorta.
Target sequence in this assay (P31390 whole entry): as above
The target of assay [23] is Histamine H1 receptor (Cavia porcellus) (UniProt P31389). Nature of the assay: Negative logarithm of receptor dissociation constant Kp was reported guinea pig ileal whole segment. The class given is functional. An outline of the steps:
as §1

Assay [24] shares this target. Briefly: concentration of mepyramine was determined; value ranges from 1 to 30. Format: functional. The essentials:
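Guinea-pig ileum segments (either sex), mounted isotonically (0.5 g preload) at 37 °C in aerated Tyrode's with 0.1 µM atropine. […] Full pA2 was taken from an Arunlakshana-Schild plot with the slope constrained to unity.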

For assay [25] the target is unchanged. Briefly: Antagonist effects was studied on contraction of guinea-pig ileum preparation; value ranges from 3 to 30; f means observed by Kaumann-Marano plot. The class given is functional, tissue-based.
For assay [26] the target is unchanged. Briefly: Intrinsic activity was reported in guinea pig ileum whole segment. Format: functional, tissue-based.
The target is the same in assay [27]. Briefly: The compound was evaluated for intrinsic activity i.e. maximum histamine controls relative to contraction evoked by 10 uM PGF2-alpha. The class given is functional. An outline of the steps:
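Endothelium-denuded guinea-pig aortic rings, set up as in the contraction assay, challenged twice with PGF2α (10 µM). Rings were precontracted with a threshold PGF2α level (usually 0.4–1.5 µM, 10–20% of the 10 µM response).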

For assay [28] the target is unchanged. Nature of the assay: The compound was evaluated for intrinsic activity i.e. second curves of histamine controls set to 100%, aorta primed with histamine; termed: intrinsic activity.
The target of assay [29] is T2, Histamine H1 receptor. Nature of the assay: Compound was evaluated for mepyramine antagonism effects in rat aorta (relaxation) at a mepyramine concentration of 100 nM. The note with it: read-out: pA2 (converted).

Where “and” joins values, the source holds several entries; their conditions need not be identical. Identical values can stand only once.

What is called EC50 is the concentration giving half of the maximal effect. One may read the pA2 as the negative logarithm of the molar antagonist concentration that doubles the agonist concentration needed for the same response.

Chain of Histamine H2 receptor (P47747 whole entry): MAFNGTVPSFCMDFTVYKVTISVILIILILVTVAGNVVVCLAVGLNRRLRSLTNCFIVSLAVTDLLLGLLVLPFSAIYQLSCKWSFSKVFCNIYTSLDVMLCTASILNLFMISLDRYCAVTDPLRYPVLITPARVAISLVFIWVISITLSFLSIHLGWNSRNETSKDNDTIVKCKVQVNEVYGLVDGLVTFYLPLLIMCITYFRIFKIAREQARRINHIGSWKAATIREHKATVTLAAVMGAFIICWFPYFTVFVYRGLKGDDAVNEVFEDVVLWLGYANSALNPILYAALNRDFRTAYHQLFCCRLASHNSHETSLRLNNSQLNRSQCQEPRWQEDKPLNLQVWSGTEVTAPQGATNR
T1 sequence (P31389 whole entry): as the sequence (P31389 whole entry) above
Chain of 5-hydroxytryptamine receptor 2A (P14842 whole entry): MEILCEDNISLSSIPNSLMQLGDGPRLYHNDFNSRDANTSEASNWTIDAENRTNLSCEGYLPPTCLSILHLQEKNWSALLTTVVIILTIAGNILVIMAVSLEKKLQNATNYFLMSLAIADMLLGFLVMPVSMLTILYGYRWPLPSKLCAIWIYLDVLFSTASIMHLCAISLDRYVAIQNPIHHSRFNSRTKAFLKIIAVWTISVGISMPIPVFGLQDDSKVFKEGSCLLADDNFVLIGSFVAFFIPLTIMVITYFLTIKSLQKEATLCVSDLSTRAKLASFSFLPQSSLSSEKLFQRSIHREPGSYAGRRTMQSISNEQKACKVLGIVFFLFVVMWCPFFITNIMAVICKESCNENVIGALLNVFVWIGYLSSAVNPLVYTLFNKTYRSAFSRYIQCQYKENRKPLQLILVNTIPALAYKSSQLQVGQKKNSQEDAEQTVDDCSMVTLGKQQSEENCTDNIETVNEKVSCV
Chain of Beta-1 adrenergic receptor (B0FL73 whole entry): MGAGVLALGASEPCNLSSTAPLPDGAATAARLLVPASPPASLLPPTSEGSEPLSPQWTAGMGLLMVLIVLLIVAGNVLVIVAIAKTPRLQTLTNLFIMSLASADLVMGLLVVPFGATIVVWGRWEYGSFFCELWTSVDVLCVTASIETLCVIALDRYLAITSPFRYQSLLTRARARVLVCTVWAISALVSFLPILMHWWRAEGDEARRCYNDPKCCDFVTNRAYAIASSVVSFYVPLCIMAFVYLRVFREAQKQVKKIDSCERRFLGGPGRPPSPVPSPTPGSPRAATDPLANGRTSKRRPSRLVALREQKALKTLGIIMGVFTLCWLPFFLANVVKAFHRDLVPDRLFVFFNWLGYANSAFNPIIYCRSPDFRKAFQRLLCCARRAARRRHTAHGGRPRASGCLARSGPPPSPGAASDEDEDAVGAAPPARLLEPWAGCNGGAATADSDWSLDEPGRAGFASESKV

Take `c1ccc(C(CCc2nc(CCNC3CC3)c[nH]2)c2ccccc2)cc1`: the pKp in assay [1] was 6.17. The concentration for a half-maximal effect (EC50) at Histamine H1 receptor [2] is 148 nM; on Histamine H1 receptor [4], 355 nM; at Histamine H1 receptor [6], 2290 nM. Moreover, the Kb on Histamine H1 receptor [3] is 1.41 nM and 2.14 nM; in assay [7] it was 933 nM; at Histamine H2 receptor, 20 µM; at Histamine H3 receptor it was greater than 501 nM; in [8], 5.75 nM. Moreover, the Emax in assay [5] was 56 and 62.
For `CCNCCc1c[nH]c(CCC(c2ccccc2)c2ccccc2)n1`, the pKp in assay [1] was found to be 5.75. Also, the EC50 was 302 nM on Histamine H1 receptor [2] and 646 nM on Histamine H1 receptor [4]. Moreover, the Kb is 1.55 nM on Histamine H1 receptor [3] (in the assay text read “at 5 nM mepyramine” for “at 100 nM mepyramine”), 1020 nM in assay [7], 31.6 µM on Histamine H2 receptor and greater than 1000 nM at Histamine H3 receptor. Also, the Emax in assay [9] is 89; in [5], 44 and 47.
`CN(C)CCc1c[nH]c(CCC(c2ccccc2)c2ccccc2)n1`: the Kb in [10] was 7.76 µM; in [11] it was greater than 31.6 µM; in assay [12] it was 26.3 µM; at Histamine H1 receptor [3], 0.776 nM and 1.38 nM; in assay [7] it was 1150 nM; at Histamine H2 receptor, 26.3 µM. In addition, the Kb in assay [15] was greater than 1580 nM; at Histamine H3 receptor, greater than 1580 nM; in assay [16] it was 3.72 µM; at Histamine H1 receptor [17], 2.51 nM; in assay [8], 10.5 nM. In [1], this molecule yielded a pKp of 6.4. The EC50 at Histamine H1 receptor [2] was 83.2 nM; on Histamine H1 receptor [13] it was 120 nM; at Histamine H1 receptor [4], 170 nM; at Histamine H1 receptor [6] it was 832 nM. Also, in [14], the pA2 is less than 5.8. Besides, the Emax in assay [5] is 51 and 55.
As to `NCCc1c[nH]cn1` [HISTAMINE], the EC50 is 2240 nM in the assay filed under Cavia porcellus [18], 4.47 µM in the assay listed under Rattus norvegicus, 200 nM in the assay listed under Cavia porcellus [19] and 316 nM in the assay listed under Cavia porcellus [20].
For the molecule `NCCc1c[nH]c(CCC(c2ccccc2)c2ccccc2)n1`, the Emax in assay [21] turned out to be 46; in assay [22] it was 50; in assay [26], 100; in assay [27], 84; in assay [28], 72. Further, the pKp in assay [23] came to 6.04. This molecule also registered a pA2 in assay [14] of less than 5.7. Also, the Concentration in [24] was 30 nM; in [25] it was 30 µM.
Regarding `CNCCc1cnc(CCC(c2ccccc2)c2ccccc2)[nH]1`, the Kb was 5.75 µM in [10]; 14.5 µM in assay [12]; 0.741 nM and 1.35 nM at Histamine H1 receptor [3]; 9.55 nM on Histamine H1 receptor [29]; 3550 nM in assay [7]; 12.6 µM on Histamine H2 receptor. Also, the Kb in assay [15] was greater than 1580 nM; on Histamine H3 receptor, greater than 1580 nM; in [16] it was 4.07 µM; on Histamine H1 receptor [17], 1.78 nM. The concentration for a half-maximal effect (EC50) on Histamine H1 receptor [2] is 57.5 nM; on Histamine H1 receptor [13], 77.6 nM; at Histamine H1 receptor [4], 158 nM; at Histamine H1 receptor [6] it was 490 nM.
